Measurements reported in ChEMBL document CHEMBL1140127, “Enantiomeric propanolamines as selective N-methyl-D-aspartate 2B receptor antagonists” (J Med Chem, 2008).
Calls of active or inactive are those of the source. No cut-off for these calls is given here.

What was measured:
Neuron [1] = assay: Inhibition of tetrodotoxin-sensitive voltage-gated sodium current in E17 Sprague-Dawley rat neurons at 3 uM at holding potential of […] by whole cell patch clamp method; format: functional
[2] = molecular target: Glutamate receptor 3 (Rattus norvegicus) (UniProt P19492); assay: Inhibition of rat recombinant GluR3 expressed in Xenopus oocytes assessed as inhibition of kainate-induced evoked current at 3 uM by two electrode voltage clamp method; format: cell-based; conditions: Oocyte
In short: (§1)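 Xenopus oocytes injected with 5–10 ng rat receptor cRNA and kept in Barth's solution at 18 °C. Two-electrode voltage clamp at −40 mV and 23 °C, 2–7 days after injection, in 90 NaCl/1 KCl/10 HEPES/0.5 BaCl2 mM at pH 7.3 or 7.6. Agonists: 50 μM kainate for GluR3, GluR4 and GluR2/3; 3 nM domoate for GluR6; 100 μM AMPA for GluR6/KA1. Current expressed as % of control; paired t test.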

[3] = Ratio of drug level in rat brain to plasma by LC-MS/MS analysis; format: ADME
In short: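 Rats (n = 3 per dose) received a 4 mg/kg single iv bolus via the tail vein or 30 mg/kg ip, in 2% dimethyl acetamide/98% 5% 2-hydroxypropyl cyclodextrin, after an overnight fast. Plasma was taken at 5–240 min. Brain was homogenized in 50 mM phosphate buffer. Samples were extracted with 5 volumes of cold acetonitrile and read by LC-MS/MS (MRM) against a standard curve.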

[4] = molecular target: Glutamate NMDA receptor; Grin1/Grin2b (Rattus norvegicus, UniProt P35439+Q00960); assay: Inhibition of rat recombinant NR1/NR2B receptor expressed in Xenopus oocytes assessed as inhibition of glutamate and glycine-induced evoked current by two electrode voltage clamp method; format: cell-based, Oocyte
[5] = molecular target: Glutamate NMDA receptor; Grin1/Grin2c (Rattus norvegicus) (UniProt P35439+Q00961); assay: Inhibition of rat recombinant NR1/NR2C receptor expressed in Xenopus oocytes assessed as inhibition of glutamate and glycine-induced evoked current at 3uM by two electrode voltage clamp method; format: cell-based; conditions: Oocyte
[6] = molecular target: Sodium-dependent dopamine transporter (Homo sapiens, UniProt Q01959); assay: Binding affinity to dopamine transporter
Neuron [7] = assay: Inhibition of voltage-gated potassium current in E17 Sprague-Dawley rat neurons at 3 uM by whole cell patch clamp method; format: functional
[8] = molecular target: Glutamate receptor 4 (Rattus norvegicus) (UniProt P19493); assay: Inhibition of rat recombinant GluR4 expressed in Xenopus oocytes assessed as inhibition of kainate-induced evoked current at 3 uM by two electrode voltage clamp method; format: cell-based; conditions: Oocyte; in short: as §1
[9] = molecular target: Glutamate NMDA receptor; GRIN1/GRIN2B (Homo sapiens) (UniProt Q05586+Q13224); assay: Inhibition of human NR1/NR2B receptor
Mus musculus [10] = assay: Effect on motor coordination in mouse at 30 mg/kg, ip administered 20 mins prior to test after 5 days by rotarod test; format: ADME, organism-based; parameters: dose 30 mg/kg, route intraperitoneal; conditions: in vivo, 120 h
In short: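 Accelerating rotorod: mice held 10 s at 5 rpm, then accelerated from 5 to 35 rpm over 5 min; latency to fall recorded by light sensor. Four trials per day for 5 days, 25 min between trials. On day 5, mice were randomized and given a 5 mL/kg ip injection in 25% DMSO/75% saline 20 min before the first trial. Operator blinded; ANOVA with Dunnett's post hoc test.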

[11] = molecular target: Glutamate receptor 2 (Rattus norvegicus) (UniProt P19491); assay: Inhibition of rat recombinant GluR2/GluR3 expressed in Xenopus oocytes assessed as inhibition of kainate-induced evoked current at 3 uM by two electrode voltage clamp method; format: cell-based; conditions: Oocyte; in short: as §1
[12] = Protein binding in mouse plasma; format: ADME, cell-free; conditions: read-out: PPB (converted)
Brain = assay: Drug level in rat brain at 30 mg/kg, ip by LC-MS/MS analysis; format: ADME, organism-based; parameters: dose 30 mg/kg, route intraperitoneal
In short: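 Rats, n = 3 per dose, given 30 mg/kg ip in 2% dimethyl acetamide/98% 5% 2-hydroxypropyl cyclodextrin after overnight fasting. Brain weighed and homogenized on ice in 50 mM phosphate buffer. Homogenate extracted with 5 volumes of cold acetonitrile, then centrifuged. Parent compound quantified by LC-MS/MS in MRM mode against a standard curve.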

[13] = molecular target: Sodium-dependent serotonin transporter (Homo sapiens, UniProt P31645); assay: Binding affinity to serotonin transporter
[14] = Inhibition of N-type calcium channel
Rattus norvegicus [15] = assay: Anticonvulsant activity in Sprague-Dawley rat assessed as inhibition of electroshock-induced tonic hind limb extension at 100 mg/kg, ip administered 30 mins before electroshock; format: functional, organism-based; parameters: dose 100 mg/kg; conditions: Hindlimb
In short: (§2)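 Male Sprague–Dawley rats, 100–125 g, with 1% lidocaine dropped into each conjunctiva before maximal electroshock. Compound given ip in DMSO 30 min before the stimulus. Tested on three consecutive days: untreated on days 1 and 3, compound on day 2. Duration of tonic hind limb extension scored visually. Vehicle served as negative control and carbamazepine 60 mg/kg as positive control. ANOVA with Bonferroni post hoc test.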

[16] = Inhibition of sodium channel
In short: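 Rat cortical neurons cultured from E17 embryos and recorded at 5–10 days by whole-cell patch clamp at 23 °C. Holding −60 mV with 100 ms steps, in the presence of bicuculline, CNQX and DL-APV. Tetrodotoxin-sensitive Na+ current measured at −10 mV; mean compared by paired t test.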

[17] = molecular target: Adrenergic receptor alpha-2 (Rattus norvegicus, UniProt P22086+P19328+P22909); assay: Binding affinity to alpha2 adrenergic receptor in rat brain; format: tissue-based
[18] = Inhibition of L-type calcium channel
[19] = molecular target: Sodium-dependent noradrenaline transporter (Homo sapiens, UniProt P23975); assay: Binding affinity to norepinephrine transporter
[20] = Protein binding in human plasma; format: ADME, cell-free; conditions: read-out: PPB (converted)
[21] = molecular target: Ionotropic glutamate receptor NMDA 1/2D (Rattus norvegicus) (UniProt P35439+Q62645); assay: Inhibition of rat recombinant NR1/NR2D receptor expressed in Xenopus oocytes assessed as inhibition of glutamate and glycine-induced evoked current at 3uM by two electrode voltage clamp method; format: cell-based; conditions: Oocyte
Rattus norvegicus [22] = assay: Anticonvulsant activity in Sprague-Dawley rat assessed as inhibition of electroshock-induced tonic hind limb extension at 30 mg/kg, ip administered 30 mins before electroshock; format: functional, organism-based; parameters: dose 30 mg/kg; conditions: Hindlimb; in short: as §2
Mus musculus [23] = assay: Plasma concentration in C57BL/6 mouse at 30 mg/kg, ip; format: ADME, organism-based; parameters: dose 30 mg/kg, route intraperitoneal; conditions: in vivo
Mus musculus [24] = species on record: Mus musculus; conditions: 3 uM
Cortical neurone = assay: Neuroprotective effect against NMDA-induced toxicity in Sprague-Dawley rat cultured cortical neurons assessed as LDH release pretreated 15 mins before NMDA treatment assessed after 16 to 24 hrs by spectrophotometry; format: functional
In short: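 Rat cortical cultures (E16–E19) used at 9–12 days. Cells pretreated 15 min in ACSF at pH 7.6, then exposed 10 min at room temperature to 100 μM NMDA plus 10 μM glycine with compound present. Washed with D-APV/CNQX. LDH release measured 16–24 h later as a fraction of total. Scaled between the D-APV minimum and the NMDA maximum; cultures with <10% death discarded.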

Mus musculus [25] = species on record: Mus musculus; assay: Inhibition of mouse NR2B(deltaATD) mutant receptor

Chain of Sodium-dependent serotonin transporter (P31645 whole entry): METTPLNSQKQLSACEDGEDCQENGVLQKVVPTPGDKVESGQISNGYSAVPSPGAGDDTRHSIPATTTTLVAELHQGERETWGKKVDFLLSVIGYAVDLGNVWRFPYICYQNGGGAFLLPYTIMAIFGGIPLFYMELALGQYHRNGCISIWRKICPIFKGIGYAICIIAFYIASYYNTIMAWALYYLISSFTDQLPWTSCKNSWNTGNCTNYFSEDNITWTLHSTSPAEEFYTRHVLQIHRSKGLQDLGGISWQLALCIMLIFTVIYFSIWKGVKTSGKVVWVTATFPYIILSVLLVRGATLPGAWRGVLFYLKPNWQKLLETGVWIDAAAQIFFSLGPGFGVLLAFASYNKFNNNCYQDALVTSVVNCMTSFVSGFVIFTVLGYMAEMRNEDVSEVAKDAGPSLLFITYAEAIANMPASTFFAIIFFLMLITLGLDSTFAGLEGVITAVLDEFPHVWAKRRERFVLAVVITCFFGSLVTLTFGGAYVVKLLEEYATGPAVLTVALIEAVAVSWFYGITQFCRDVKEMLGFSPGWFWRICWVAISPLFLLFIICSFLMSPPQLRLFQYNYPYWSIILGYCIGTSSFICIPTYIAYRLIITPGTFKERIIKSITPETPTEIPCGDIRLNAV
Chain of Sodium-dependent noradrenaline transporter (P23975 whole entry): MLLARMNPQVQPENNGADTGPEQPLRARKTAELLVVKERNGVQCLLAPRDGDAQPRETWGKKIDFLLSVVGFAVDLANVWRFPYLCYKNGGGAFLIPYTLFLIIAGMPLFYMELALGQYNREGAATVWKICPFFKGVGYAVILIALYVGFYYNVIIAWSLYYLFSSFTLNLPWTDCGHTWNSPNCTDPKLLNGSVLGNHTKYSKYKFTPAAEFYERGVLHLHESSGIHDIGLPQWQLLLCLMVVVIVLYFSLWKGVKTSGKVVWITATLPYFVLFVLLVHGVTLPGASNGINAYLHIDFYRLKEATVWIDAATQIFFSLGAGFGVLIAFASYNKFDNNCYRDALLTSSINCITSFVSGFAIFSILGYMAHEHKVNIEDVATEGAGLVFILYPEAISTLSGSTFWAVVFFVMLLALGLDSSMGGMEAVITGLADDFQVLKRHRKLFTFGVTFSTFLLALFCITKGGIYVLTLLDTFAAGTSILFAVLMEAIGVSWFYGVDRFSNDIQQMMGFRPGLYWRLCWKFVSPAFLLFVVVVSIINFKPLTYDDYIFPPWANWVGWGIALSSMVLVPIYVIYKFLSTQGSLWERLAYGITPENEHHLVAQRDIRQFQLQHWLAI
Chain of Glutamate receptor 3 (Rattus norvegicus) (P19492 whole entry): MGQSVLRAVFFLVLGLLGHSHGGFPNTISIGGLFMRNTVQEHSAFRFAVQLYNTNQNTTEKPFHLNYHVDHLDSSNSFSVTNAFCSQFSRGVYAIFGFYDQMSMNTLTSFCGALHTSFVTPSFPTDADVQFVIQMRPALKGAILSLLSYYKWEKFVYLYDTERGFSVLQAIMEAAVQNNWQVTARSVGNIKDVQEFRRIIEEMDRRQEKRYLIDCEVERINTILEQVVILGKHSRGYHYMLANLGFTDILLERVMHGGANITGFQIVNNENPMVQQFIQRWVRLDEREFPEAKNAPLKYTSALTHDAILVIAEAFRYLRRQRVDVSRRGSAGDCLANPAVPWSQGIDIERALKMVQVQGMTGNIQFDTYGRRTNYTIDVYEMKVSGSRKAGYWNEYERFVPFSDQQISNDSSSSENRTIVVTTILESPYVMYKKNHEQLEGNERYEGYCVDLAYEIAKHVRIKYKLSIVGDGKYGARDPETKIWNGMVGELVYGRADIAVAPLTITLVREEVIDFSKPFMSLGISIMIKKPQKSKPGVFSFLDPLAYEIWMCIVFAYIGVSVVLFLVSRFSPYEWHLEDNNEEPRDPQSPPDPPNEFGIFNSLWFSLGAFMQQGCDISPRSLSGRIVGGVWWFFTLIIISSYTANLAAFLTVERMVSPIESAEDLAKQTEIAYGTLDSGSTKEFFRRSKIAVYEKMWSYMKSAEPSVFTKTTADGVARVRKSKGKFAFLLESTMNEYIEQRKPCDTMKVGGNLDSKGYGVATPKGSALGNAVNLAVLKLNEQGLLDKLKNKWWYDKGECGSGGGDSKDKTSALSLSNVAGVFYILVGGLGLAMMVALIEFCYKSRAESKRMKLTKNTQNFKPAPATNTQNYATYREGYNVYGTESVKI
Chain of Glutamate receptor 2 (Rattus norvegicus) (P19491 whole entry): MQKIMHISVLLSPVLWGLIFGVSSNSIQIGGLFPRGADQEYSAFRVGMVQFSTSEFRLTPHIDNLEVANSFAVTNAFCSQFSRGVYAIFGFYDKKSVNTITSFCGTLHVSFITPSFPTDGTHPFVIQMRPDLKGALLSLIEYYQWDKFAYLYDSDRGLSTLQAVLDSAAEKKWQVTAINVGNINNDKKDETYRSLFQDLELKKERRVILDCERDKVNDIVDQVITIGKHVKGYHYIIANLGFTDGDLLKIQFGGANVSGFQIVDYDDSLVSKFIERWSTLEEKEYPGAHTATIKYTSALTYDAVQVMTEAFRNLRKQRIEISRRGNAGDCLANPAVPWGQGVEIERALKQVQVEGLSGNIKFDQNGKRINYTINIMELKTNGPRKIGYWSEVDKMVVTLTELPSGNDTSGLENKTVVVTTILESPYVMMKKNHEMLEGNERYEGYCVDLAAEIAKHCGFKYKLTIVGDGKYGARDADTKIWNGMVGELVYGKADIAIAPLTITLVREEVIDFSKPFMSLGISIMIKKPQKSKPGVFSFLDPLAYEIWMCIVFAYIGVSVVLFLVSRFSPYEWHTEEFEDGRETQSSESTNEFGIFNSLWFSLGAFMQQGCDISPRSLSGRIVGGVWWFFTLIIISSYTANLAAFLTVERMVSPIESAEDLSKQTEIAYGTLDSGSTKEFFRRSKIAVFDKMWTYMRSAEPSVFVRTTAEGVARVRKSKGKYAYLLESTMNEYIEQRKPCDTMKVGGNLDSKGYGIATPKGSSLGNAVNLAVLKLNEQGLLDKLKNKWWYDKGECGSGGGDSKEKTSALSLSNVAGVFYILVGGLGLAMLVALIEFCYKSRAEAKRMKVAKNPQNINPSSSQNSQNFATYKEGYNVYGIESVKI
Chain of Sodium-dependent dopamine transporter (Q01959 whole entry): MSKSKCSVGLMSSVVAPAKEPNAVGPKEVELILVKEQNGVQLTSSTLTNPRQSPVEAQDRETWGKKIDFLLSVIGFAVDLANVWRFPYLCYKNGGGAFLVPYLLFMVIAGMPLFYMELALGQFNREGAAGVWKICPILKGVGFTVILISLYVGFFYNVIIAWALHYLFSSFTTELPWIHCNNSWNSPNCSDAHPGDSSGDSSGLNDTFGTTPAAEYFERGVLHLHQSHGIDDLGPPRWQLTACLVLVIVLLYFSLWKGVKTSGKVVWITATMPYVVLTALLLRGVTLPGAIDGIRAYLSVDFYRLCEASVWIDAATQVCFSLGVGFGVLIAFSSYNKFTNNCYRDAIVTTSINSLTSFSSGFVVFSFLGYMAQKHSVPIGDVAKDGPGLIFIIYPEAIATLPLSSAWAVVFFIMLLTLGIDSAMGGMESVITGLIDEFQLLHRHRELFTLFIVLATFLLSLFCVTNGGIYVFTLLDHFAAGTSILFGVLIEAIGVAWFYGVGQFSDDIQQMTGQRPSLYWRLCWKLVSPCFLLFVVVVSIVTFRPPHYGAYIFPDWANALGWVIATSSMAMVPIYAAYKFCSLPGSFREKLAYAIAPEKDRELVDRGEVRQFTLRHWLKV
Chain of Glutamate receptor 4 (Rattus norvegicus) (P19493 whole entry): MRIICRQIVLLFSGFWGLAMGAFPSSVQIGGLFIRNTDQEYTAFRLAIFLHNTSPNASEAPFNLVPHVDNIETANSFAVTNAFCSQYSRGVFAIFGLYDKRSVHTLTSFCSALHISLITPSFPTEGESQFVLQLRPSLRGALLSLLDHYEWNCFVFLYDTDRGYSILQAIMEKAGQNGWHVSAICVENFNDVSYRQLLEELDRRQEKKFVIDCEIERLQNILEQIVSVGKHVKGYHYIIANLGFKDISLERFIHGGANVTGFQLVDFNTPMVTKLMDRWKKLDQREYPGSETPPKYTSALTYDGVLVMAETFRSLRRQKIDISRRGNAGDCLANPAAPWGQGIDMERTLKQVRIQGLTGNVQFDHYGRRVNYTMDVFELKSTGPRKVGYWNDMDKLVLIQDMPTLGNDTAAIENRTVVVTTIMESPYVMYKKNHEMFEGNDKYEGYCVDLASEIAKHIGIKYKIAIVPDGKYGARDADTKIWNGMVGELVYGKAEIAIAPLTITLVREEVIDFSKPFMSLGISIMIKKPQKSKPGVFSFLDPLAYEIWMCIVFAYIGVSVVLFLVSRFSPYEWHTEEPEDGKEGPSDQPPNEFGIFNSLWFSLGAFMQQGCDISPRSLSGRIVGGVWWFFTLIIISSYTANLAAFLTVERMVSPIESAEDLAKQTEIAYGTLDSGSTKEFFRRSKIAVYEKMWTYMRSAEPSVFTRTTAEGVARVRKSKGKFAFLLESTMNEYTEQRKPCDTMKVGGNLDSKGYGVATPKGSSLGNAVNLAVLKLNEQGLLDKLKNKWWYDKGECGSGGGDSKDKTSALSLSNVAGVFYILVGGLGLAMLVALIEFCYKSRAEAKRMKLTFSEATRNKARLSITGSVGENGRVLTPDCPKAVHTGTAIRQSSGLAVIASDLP

In the case of CS(=O)(=O)Nc1ccc(OC[C@@H](O)CNCCc2ccc(Cl)c(Cl)c2)cc1, the Activity (Neuron [1]) is reported as 1.27 nanoampere, the Activity [2] is reported as “inactive” and the Ratio [3] is reported as less than 0.05. For the same molecule, the IC50 [4] was 50 nM, the Activity [5] was “inactive” and the IC50 [6] was 500 nM. The Activity (Neuron [7]) was 0.72 nanoampere, the Activity [8] was “inactive” and the Activity [9] was 53 nM. For the same molecule, the Activity (Mus musculus [10]) was “Non-toxic”, the Activity [11] was “inactive” and the fraction unbound [12] was 0.12. The concentration (Brain) was 170 nM, the IC50 [13] was greater than 3000 nM and the IC50 [14] was greater than 5000 nM. The Activity (Rattus norvegicus [15]) was “Active”, the IC50 [16] was greater than 5000 nM and the IC50 [17] was greater than 3000 nM. For the same molecule, the IC50 [18] was greater than 5000 nM, the IC50 [19] was 500 nM and the fraction unbound [20] was 0.02. The Activity [21] was “inactive”, the Activity (Rattus norvegicus [22]) was “inactive” and the concentration (Mus musculus [23]) was 1000 nM. For the same molecule, the inhibition (Mus musculus [24]) was 102%, the Activity (Cortical neurone) was “Dose-dependent effect” and the Activity (Mus musculus [25]) was “inactive”.
